According to article PMC9904295 (Drug Delivery, 2023):

Legend:
[1] = Pharmacokinetic study in rats, intravenous; type: in vivo, Sprague-Dawley rats; conditions: i.v., 5 mg/kg in OXA
Procedure, shortened: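 Twelve Sprague-Dawley rats (half male) were split into two groups and given one i.v. dose equivalent to 5 mg/kg. The free drug was prepared in 5% glucose. Retro-orbital blood was taken at 0.083–24 h and centrifuged at 12,000 rpm for 5 min. Plasma drug was measured by UPLC-MS/MS and total Pt by ICP-MS. Non-compartmental analysis gave AUC, Cmax, t1/2, MRT and CL; mean ± SD, n = 6.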

[2] = system: SW620 cells; test: In vivo antitumor efficacy in xenograft tumor-bearing mice; set-up: species or system BALB/c nude mice; conditions: xenograft tumor-bearing nude mice, i.v. once a week
Procedure, shortened: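 Male BALB/c nude mice (18–20 g) were inoculated with 3 × 10^6 SW620 cells at the right third fat pad. At tumors of about 100–200 mm3 they were randomised into six groups, with 5% glucose as control. Test compound was given i.v. by tail vein once a week for 4 weeks at 5 or 10 mg/kg (free form) or 5, 10 or 20 mg/kg (nanoparticle). Tumor volume (L × W × W/2) and body weight were measured three times weekly, and RTV = V/V0. Tumors were weighed at the end; n = 6, mean ± SD, Student's t test.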

[3] = Toxicity evaluation after repeated dosing; type: in vivo; conditions: ICR mice
Procedure, shortened: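 Male ICR mice (17–18 g) were randomised into six groups (n = 10), with 5% glucose as control. Test compound was given i.v. every 3 days for five doses at 7.5 or 10 mg/kg (free form) or 7.5, 10 or 15 mg/kg drug-equivalent (nanoparticle). At the end, organs were harvested for viscera index, whole blood was taken for routine counts, and serum TP, ALB, UREA and Cr were measured. Data are mean ± SD, Student's t test.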

[4] = analyte total Pt (ICP-MS) in plasma

O=C1[O][Pt]2([NH][C@@H]3CCCC[C@H]3[NH]2)[O]C1=O [OXA, oxaliplatin]
AUC0-t ([1]; analyte OXA in plasma): 1940 ± 390 ng·h/mL | AUC0-∞ ([1]; analyte OXA in plasma): 2030 ± 550 ng·h/mL | CL ([1]; analyte OXA in plasma): 2,580 ± 560 mL/h/kg | Cmax ([1]; analyte OXA in plasma): 9580 ± 1420 ng/mL | T1/2 ([1]; analyte OXA in plasma): 0.16 ± 0.07 h | Vz ([1]; analyte OXA in plasma): 567 ± 70 mL/kg | AUC0-t [1, 4]: 13000 ± 3440 ng·h/mL | AUC0-∞ [1, 4]: 19980 ± 5650 ng·h/mL | CL [1, 4]: 127.98 ± 36.2 mL/h/kg | Cmax [1, 4]: 4760 ± 680 ng/mL | T1/2 [1, 4]: 17.52 ± 0.52 h | Vz [1, 4]: 3,220 ± 818 mL/kg | tumor growth inhibition, dose dependence [2]: dose-dependent tumor growth inhibition | UREA ([3]; 10 mg/kg i.v. every 3 days for five times): significant decrease | biochemical indexes (TP, ALB, UREA, Cr) ([3]; i.v. every 3 days for five times, except UREA at 10 mg/kg): No significant change
